The series in a line: Toxicity liver stage against HepG2, at 10uM. The format is cell-based. On the set-up: test concentration 10 uM, cell line HepG2-A16-CD81EGFP. Conditions: human, HepG2-A16-CD81EGFP cells; read-out: INHIBITION
The method, boiled down:
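Uninfected HepG2-A16-CD81EGFP cells, 3 × 10^3 per well, 1536-well, plated on prespotted compound at 10 μM final, parasite-free screening media added to match infected plates; puromycin 10 μM positive, DMSO 0.5% negative; run in parallel with 48 h PbLuc assay at 37 °C, 5% CO2; viability by CellTiter-Glo luminescence, normalized to controls.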
For `CCOC(=O)COc1nc(CC(C)C)c2c(c1C#N)CCC2`, the cytotoxicity at 10 µM was -5.72%.

Consider `CNC(=O)[C@H]1CC[C@@H]2[C@@H](CCN2c2ncccn2)O1`, for which the cytotoxicity at 10 µM was 6.25%.

For the compound `O=C1NC2(CCN(CCO)CC2)CC1c1ccccc1` (configuration not stated), the cytotoxicity at 10 µM was -3.83%.

Turning to `CCc1nc(C2CCCN(C(=O)c3ccncc3)C2)no1` (configuration not stated), the cytotoxicity at 10 µM is -13%.

Turning to `CC(C)C(=O)N(C)Cc1nc(N2CCCC2)ncc1-c1ccncc1`, the cytotoxicity at 10 µM was determined as 6.54%.

Take `COc1c(C2CCCN2Cc2nccn2C)c(C)nn1C` (configuration not stated): the cytotoxicity at 10 µM stood at 3.06%.

With `O=C(C1=CCCCC1)N1CCO[C@H]2[C@H](Oc3ccccn3)CC[C@@H]21`, the cytotoxicity at 10 µM came to 5.08%.

Take `Cc1cc(-c2cnc(N3CCOCC3)nc2-c2ccc(C)s2)on1`: the cytotoxicity at 10 µM was -5.72%.

On to `CCS(=O)(=O)NC[C@]12COC[C@H]1CN(Cc1cccnc1)C2`, for which the cytotoxicity at 10 µM was 5.22%.

Consider `COc1ccc(N2CCN(C(=O)CCn3nccc3C)CC2(C)C)cc1`, for which the cytotoxicity at 10 µM was 57.1%.

Regarding `COc1ccc(CN(C(=O)C2CCCOC2)c2ccncc2)cc1` (configuration not stated), the cytotoxicity at 10 µM is 6.35%.

Turning to `CC1(C)COCCN1C(=O)c1ccc(Cn2cncn2)cc1`, the cytotoxicity at 10 µM is -5.85%.

In the case of `CNS(=O)(=O)c1ccsc1C(=O)OC`, the cytotoxicity at 10 µM worked out at 7.54%.

Consider `Cn1cc(C(=O)CC2CCCN2C(=O)c2ccn3ccnc3c2)cn1` (configuration not stated), for which the cytotoxicity at 10 µM was -5.81%.

On to `O=C([C@@H]1C[C@@H]2CCN(Cc3ccoc3)C[C@H]2O1)N1CCCC1`, for which the cytotoxicity at 10 µM was -101%.

On to `Cc1cc2c(N3CCCC(OCc4cccnc4)C3)ncnc2s1` (configuration not stated), for which the cytotoxicity at 10 µM worked out at 39%.

As for `Cn1cc(C(=O)N2CCCC2CCc2ccccc2)cn1` (configuration not stated), the cytotoxicity at 10 µM came to 9.84%.

With `O=C(c1ccc(Cl)cc1)N1CCC(N2CCCOC2=O)CC1`, the cytotoxicity at 10 µM turned out to be 11.1%.

Consider `Cc1nc2ccccc2nc1NCc1nnc2n1CCC2`, for which the cytotoxicity at 10 µM was -1.8%.

As to `COCCNC(=O)C[C@@H]1COC[C@H]2CN(Cc3cccnc3)C[C@@H]12`, the cytotoxicity at 10 µM turned out to be 2.13%.

As to `COc1ccnc(N2CCN(Cc3nc(-c4ccoc4)no3)CC2)c1`, the cytotoxicity at 10 µM is -10.9%.

`CN(C)C(=O)CN1CCCc2c(F)cc(Br)cc21`: the cytotoxicity at 10 µM was -0.682%.

Take `Cc1cc(Oc2ccccc2C)nc(C2CCCN2)n1` (configuration not stated): the cytotoxicity at 10 µM worked out at 1.22%.

With `O=S(=O)(NCC1CCN(c2ccccn2)CC1)c1ccccc1F`, the cytotoxicity at 10 µM was -0.549%.

Consider `Cc1noc(C)c1-c1cccc(CC2CCN(C(=O)c3cscn3)C2)n1` (configuration not stated), for which the cytotoxicity at 10 µM is -6.66%.

For `CC(=O)N[C@@H](CC(C)C)C(=O)N1CCC(n2cc(C(C)(C)N)nn2)CC1`, the cytotoxicity at 10 µM was -11.7%.

For the compound `C1Cc2nc(CCNc3nc(C4CC4)nc4c3CCNCC4)sc2C1`, the cytotoxicity at 10 µM was -10.4%.

In the case of `O=C(Nc1cccnc1)c1ccc(-n2cncn2)nn1`, the cytotoxicity at 10 µM was determined as 4.48%.

For the compound `CC(C)c1cc(C(=O)NCC2CCCN(c3ncccn3)C2)n(C)n1` (configuration not stated), the cytotoxicity at 10 µM was 17.2%.

Turning to `CN(C)CCN1CCCC12CCN(C(=O)c1cnccn1)CC2`, the cytotoxicity at 10 µM was 4.99%.

As for `O=c1[nH]c2c(-c3ccccn3)nsc2c(=O)n1C1CCCCC1`, the cytotoxicity at 10 µM is -11.5%.

Turning to `COc1cc(C2(C(=O)N3CCN(CC(C)O)CC3)CC2)ccc1C` (configuration not stated), the cytotoxicity at 10 µM was -2.43%.

`COCC1c2c(cnn2CC2CC2)CCN1Cc1nccs1` (configuration not stated): the cytotoxicity at 10 µM was -1.21%.

Take `CCCN(C)S(=O)(=O)NC(=O)c1ccc(CC)o1`: the cytotoxicity at 10 µM is 20.5%.

In the case of `O=C(NC1CCCCC1)c1ccc(COCC(F)(F)F)o1`, the cytotoxicity at 10 µM was found to be 14.1%.

As to `c1ccc(OCCNC2CCN(c3ncccn3)CC2)cc1`, the cytotoxicity at 10 µM was 1.85%.

Turning to `CCSCCn1c(=O)n(Cc2ccc(F)cc2)c2ncc(C(=O)O)cc21`, the cytotoxicity at 10 µM was -2.54%.

For `COCC(C)N1CCN(CCc2ccc3c(c2)CCO3)CC1` (configuration not stated), the cytotoxicity at 10 µM turned out to be 4.16%.

As for `COc1ncccc1CNC(=O)c1cnc(C)cn1`, the cytotoxicity at 10 µM is -4.69%.

Take `O=S(=O)(Nc1nccs1)c1cc(Cl)cc2c1OCC2`: the cytotoxicity at 10 µM is -2.19%.

For the compound `CC(C)c1nnc2n1CCN(CC(=O)N1CCc3sccc3C1)C2`, the cytotoxicity at 10 µM is -10.4%.

As for `COCCN1CC2(CCCN(Cc3cc(=O)c(OC)co3)C2)CCC1=O` (configuration not stated), the cytotoxicity at 10 µM is -40%.

Consider `Cc1cccc(S(=O)(=O)N2CC[C@H]3[C@H]2CCN3c2ncccn2)c1`, for which the cytotoxicity at 10 µM is 0.995%.

Take `Cc1ccc(CNCCOc2ccc(S(C)(=O)=O)cc2)cc1`: the cytotoxicity at 10 µM is -9.12%.

In the case of `CC(NC(=O)CCC(=O)c1cccs1)c1nnc2n1CCCCC2` (configuration not stated), the cytotoxicity at 10 µM was -7.76%.

Consider `Cc1nc2cc(CNC(=O)C3CC(=O)N(C4CCCC4)C3)ccc2n1C` (configuration not stated), for which the cytotoxicity at 10 µM was -2.37%.

Turning to `COc1ccc(CCN2CCCC(CN(C)Cc3[nH]cnc3C)C2)cc1` (configuration not stated), the cytotoxicity at 10 µM is -11.7%.

Regarding `NCC1Cn2nnc(-c3cccc(F)c3)c2CO1` (configuration not stated), the cytotoxicity at 10 µM was -12.1%.

Take `Cc1ncsc1-c1cc(C(=O)NCCO)ccn1`: the cytotoxicity at 10 µM was -6.58%.

As for `CCOc1ccc(NS(=O)(=O)c2cc(C)c(C(=O)O)s2)cc1F`, the cytotoxicity at 10 µM was -3.24%.

In the case of `O=C1c2ccccc2C(=O)N1CC(O)Cn1nc(-c2cccs2)oc1=O` (configuration not stated), the cytotoxicity at 10 µM was -14.5%.

`O=C(Nc1ccccn1)N(CCO)Cc1ccsc1`: the cytotoxicity at 10 µM is 2.12%.

Consider `CCN1CC2(CCN(C(=O)C(C)Oc3ccc(F)cc3F)CC2)OC1=O` (configuration not stated), for which the cytotoxicity at 10 µM was -1.98%.

For the compound `COc1ccccc1CC(=O)N1CCCC(c2cc(C)[nH]n2)C1` (configuration not stated), the cytotoxicity at 10 µM is -21%.

Turning to `Cc1noc(C(C)N2CCN(CC(=O)N3CCCC3)CC2)n1` (configuration not stated), the cytotoxicity at 10 µM came out at 0.678%.

For `CSc1nccc(N2CCC(NCc3ccc4c(c3)OCO4)CC2)n1`, the cytotoxicity at 10 µM is -3.4%.

For the compound `COc1cc(CNC(=O)Nc2nnc(C3CC3)s2)ccc1O`, the cytotoxicity at 10 µM is 31.3%.

As for `O=C(NCCn1ccnc1)NCC(c1ccco1)N1CCCCC1` (configuration not stated), the cytotoxicity at 10 µM is 3.44%.

Turning to `Cc1nc(C)c(CC(=O)Nc2ncc(C)s2)c(=O)[nH]1`, the cytotoxicity at 10 µM is -5.49%.

On to `Cn1ncc2c(N3CC(N4CCCCC4)C3)nc(C3CCCC3)nc21`, for which the cytotoxicity at 10 µM was -5.07%.

With `O=C(NCC(Cc1cccc(F)c1)N1CCCC1=O)c1cnccn1` (configuration not stated), the cytotoxicity at 10 µM is -5.06%.

Consider `Cn1ccnc1C1CCN(S(=O)(=O)c2ccc3[nH]c(=O)[nH]c3c2)CC1`, for which the cytotoxicity at 10 µM was determined as 4.82%.

`Cc1c(NC(=O)c2ncn[nH]2)cccc1C(=O)NC(C)(C)C`: the cytotoxicity at 10 µM is -8.93%.

For `Cn1ccnc1CN1CCC2(CC1)CC(Nc1ccccn1)CO2` (configuration not stated), the cytotoxicity at 10 µM was -7.97%.

Regarding `CC1c2ncc(CN3CCN(C)CC3)n2CCN1Cc1cnn(C)c1` (configuration not stated), the cytotoxicity at 10 µM was 7.77%.

On to `CN(C)S(=O)(=O)N1CCC2(CCCN(Cc3ccc(F)cc3)C2=O)C1` (configuration not stated), for which the cytotoxicity at 10 µM was -9.67%.

Consider `CC(NCC1=Cc2cc(Cl)ccc2OC1)c1nnc2n1CCCC2` (configuration not stated), for which the cytotoxicity at 10 µM was -11.4%.

Regarding `Cc1cc(C)n(C2CCCN(C(=O)c3c(C)c(C)n[nH]c3=O)C2)n1` (configuration not stated), the cytotoxicity at 10 µM was found to be 3.18%.

Take `COC(=O)CN(Cc1ccccc1C)C(=O)CCCNC(=O)C1CC1`: the cytotoxicity at 10 µM is -13.4%.

Consider `Cc1nc(CN2CCCC(NCc3cccc4ccccc34)C2)no1` (configuration not stated), for which the cytotoxicity at 10 µM was -0.819%.

Consider `CC1(C)CN(C(=O)c2occc2COc2cccc(C#N)c2)CCO1`, for which the cytotoxicity at 10 µM is 8.18%.

For the compound `OCc1c(Cl)ncn1-c1ccccc1`, the cytotoxicity at 10 µM is -8.99%.

For the compound `CC(NCC(=O)N1CCc2sccc2C1)c1ccccc1F` (configuration not stated), the cytotoxicity at 10 µM amounted to 1.8%.

For `COCc1ccc(C(=O)N2CCN(CC=C(C)C)[C@@H]3CS(=O)(=O)C[C@@H]32)o1`, the cytotoxicity at 10 µM was determined as 17.2%.

Regarding `CC(=O)N1CCCN(C(=O)c2ccn(-c3cccc(Cl)c3)n2)CC1`, the cytotoxicity at 10 µM is -1.37%.

As for `Cn1cccc1C(O)CNC(=O)COc1ccccc1F` (configuration not stated), the cytotoxicity at 10 µM was -2.54%.

Consider `CCCN1CCC2(CC1)COc1ccccc1S(=O)(=O)N(CC1CC1)C2`, for which the cytotoxicity at 10 µM was -3.43%.

With `Cc1nc2cc(F)ccc2cc1C(=O)N1CCN(CC(C)O)CC1` (configuration not stated), the cytotoxicity at 10 µM was 2.49%.

Consider `CCOc1cccnc1C(=O)N1CC=C(c2ccc(O)cc2)CC1`, for which the cytotoxicity at 10 µM was -1.66%.

In the case of `Cc1nc(CN(C)S(=O)(=O)c2ccccc2Br)no1`, the cytotoxicity at 10 µM stood at 6.2%.

On to `Cc1cnc(N2CC[C@@H]3O[C@H](COCc4ccccn4)CC[C@@H]32)nc1`, for which the cytotoxicity at 10 µM was -76.3%.

Consider `O=C(c1ccsc1)N1CCO[C@@H]2CN(Cc3ccccn3)CC[C@@H]2C1`, for which the cytotoxicity at 10 µM is -123%.

In the case of `Cc1ccc(Oc2cc(F)ccc2O[C@@H]2CCC[C@@H](N)[C@H]2O)cc1`, the cytotoxicity at 10 µM was -3.89%.

Regarding `CCc1nc(C2CCCN2C(=O)c2cnns2)no1` (configuration not stated), the cytotoxicity at 10 µM is 1.04%.

For the compound `CN1C(=O)CC(N(C)Cc2nc3ccccc3c(=O)[nH]2)C1=O` (configuration not stated), the cytotoxicity at 10 µM was 7.61%.

Consider `Cc1ccc(C(=O)N2Cc3c(CN4CCCCC4)nn(C)c3C2)cc1F`, for which the cytotoxicity at 10 µM is -4.15%.

On to `Cc1nc(CCCNC(=O)c2cc(F)ccc2O)n[nH]1`, for which the cytotoxicity at 10 µM is -5.32%.

For the compound `O=C(O)C(c1ccc2c(c1)OCO2)N1CCCC1` (configuration not stated), the cytotoxicity at 10 µM was -3.04%.

For the compound `O=S(=O)(Cc1ccc(Br)cc1)NCCO`, the cytotoxicity at 10 µM was determined as 6.73%.

For the compound `Cc1csc(N(C)C(=O)C2CC(=O)N(CCc3ccccc3)C2)n1` (configuration not stated), the cytotoxicity at 10 µM is -99.4%.

`N#Cc1cccc(S(=O)(=O)NC(=O)CCOCC(F)(F)F)c1`: the cytotoxicity at 10 µM turned out to be 12.4%.

As for `O=C(Cn1nc2c(cc1=O)CCCC2)NC(C(=O)O)c1ccccc1` (configuration not stated), the cytotoxicity at 10 µM was determined as 5.7%.

As to `CN1CCCCC1Cc1nc2c(cc1C(N)=O)CCC2` (configuration not stated), the cytotoxicity at 10 µM is -9.55%.

Turning to `Cc1cnn(CC(C)NCc2ccc(S(C)(=O)=O)cc2)c1` (configuration not stated), the cytotoxicity at 10 µM is 4.62%.

As to `COCCN1CCOCC12CCN(Cc1ccn(C)n1)CC2`, the cytotoxicity at 10 µM is -3.39%.

In the case of `COCCN1CCC2(CCC1=O)CN(c1ccnc(SC)n1)CCN2C` (configuration not stated), the cytotoxicity at 10 µM was determined as 2.41%.

In the case of `Cc1nc2sccn2c1CNc1ccc(C(=O)O)cc1`, the cytotoxicity at 10 µM came to 11.7%.

These data come from ChEMBL document CHEMBL4513216, “Probing the Open Global Health Chemical Diversity Library for Multistage-Active Starting Points for Next-Generation Antimalarials” (ACS Infect Dis, 2020).
